In ChEMBL document CHEMBL1629418, “Spiroimidazolidinone NPC1L1 inhibitors. Part 2: structure-activity studies and in vivo efficacy” (Bioorg Med Chem Lett, 2010):

Columns and labels:
[1] = target: T1, NPC1-like intracellular cholesterol transporter 1 (Homo sapiens, UniProt Q9UHC9); assay: Displacement of [35S](2S,3S,4S,5R,6S)-6-(4-((2S,3R)-3-((S)-3-(4-fluorophenyl)-3-hydroxypropyl)-1-(4-(3-(methylsulfonamido)prop-1-ynyl)phenyl)-4-oxoazetidin-2-yl)phenoxy)-3,4,5-trihydroxytetrahydro-2H-pyran-2-carboxylic acid from human NCP1L1 expressed in HEK 293; type: cell-based, HEK293
T1 sequence (Q9UHC9 whole entry): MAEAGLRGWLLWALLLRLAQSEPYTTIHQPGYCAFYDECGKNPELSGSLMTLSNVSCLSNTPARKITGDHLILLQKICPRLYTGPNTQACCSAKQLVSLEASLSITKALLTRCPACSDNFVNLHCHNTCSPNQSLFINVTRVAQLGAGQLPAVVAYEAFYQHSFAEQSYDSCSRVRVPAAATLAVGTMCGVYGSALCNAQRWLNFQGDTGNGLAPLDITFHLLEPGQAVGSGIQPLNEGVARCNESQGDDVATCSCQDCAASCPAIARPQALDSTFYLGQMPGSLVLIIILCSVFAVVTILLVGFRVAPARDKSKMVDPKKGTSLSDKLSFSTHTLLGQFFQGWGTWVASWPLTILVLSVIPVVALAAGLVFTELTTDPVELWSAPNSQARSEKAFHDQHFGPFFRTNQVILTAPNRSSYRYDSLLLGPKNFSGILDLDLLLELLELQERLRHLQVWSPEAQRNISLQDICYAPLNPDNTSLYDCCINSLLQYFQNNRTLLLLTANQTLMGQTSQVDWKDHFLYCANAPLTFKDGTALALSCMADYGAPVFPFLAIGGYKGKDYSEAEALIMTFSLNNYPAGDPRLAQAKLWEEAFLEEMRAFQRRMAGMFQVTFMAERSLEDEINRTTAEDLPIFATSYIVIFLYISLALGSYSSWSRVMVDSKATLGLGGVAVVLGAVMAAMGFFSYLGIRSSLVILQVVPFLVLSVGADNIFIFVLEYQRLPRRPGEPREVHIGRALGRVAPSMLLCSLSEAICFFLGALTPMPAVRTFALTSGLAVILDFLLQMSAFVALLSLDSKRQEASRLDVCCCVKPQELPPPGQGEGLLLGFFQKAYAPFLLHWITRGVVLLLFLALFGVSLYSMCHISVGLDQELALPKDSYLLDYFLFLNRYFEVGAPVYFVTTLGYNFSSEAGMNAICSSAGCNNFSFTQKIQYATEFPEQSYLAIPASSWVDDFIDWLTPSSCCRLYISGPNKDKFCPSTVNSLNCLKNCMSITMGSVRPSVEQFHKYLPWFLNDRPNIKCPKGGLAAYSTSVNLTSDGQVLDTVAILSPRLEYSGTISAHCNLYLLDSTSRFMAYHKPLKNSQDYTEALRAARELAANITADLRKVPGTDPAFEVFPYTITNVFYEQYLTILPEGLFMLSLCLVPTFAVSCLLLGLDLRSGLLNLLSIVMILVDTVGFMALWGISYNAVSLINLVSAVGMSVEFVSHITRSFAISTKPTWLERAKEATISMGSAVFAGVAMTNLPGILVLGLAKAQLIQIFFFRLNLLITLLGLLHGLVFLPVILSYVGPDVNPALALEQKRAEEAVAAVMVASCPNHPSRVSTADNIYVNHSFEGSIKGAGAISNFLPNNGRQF

Mus musculus [2] = assay: Inhibition of cholesterol-absorption in mouse plasma at 100 mg/kg, po; type: functional
How it was run: (§1)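 Male C57BL/6 mice received compound orally as a suspension in 0.2 mL of 0.25% methocel. After 30 min, mice were given 0.2 mL oral [3H]cholesterol in IntraLipid. Mice were euthanized at 1.5 h or 5 h. Plasma [3H]cholesterol was counted from cardiac-puncture blood; liver was saponified for [3H]cholesterol. Six data points per dose were averaged; % inhibition reported.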

[3] = target: NPC1-like intracellular cholesterol transporter 1 (Mus musculus) (UniProt Q6T3U4); assay: Displacement of [35S](2S,3S,4S,5R,6S)-6-(4-((2S,3R)-3-((S)-3-(4-fluorophenyl)-3-hydroxypropyl)-1-(4-(3-(methylsulfonamido)prop-1-ynyl)phenyl)-4-oxoazetidin-2-yl)phenoxy)-3,4,5-trihydroxytetrahydro-2H-pyran-2-carboxylic acid from mouse NCP1L1 expressed in mouse brush border membrane; type: cell membranes
Chain of NPC1-like intracellular cholesterol transporter 1 (Mus musculus) (Q6T3U4 21-1333 limits assumed): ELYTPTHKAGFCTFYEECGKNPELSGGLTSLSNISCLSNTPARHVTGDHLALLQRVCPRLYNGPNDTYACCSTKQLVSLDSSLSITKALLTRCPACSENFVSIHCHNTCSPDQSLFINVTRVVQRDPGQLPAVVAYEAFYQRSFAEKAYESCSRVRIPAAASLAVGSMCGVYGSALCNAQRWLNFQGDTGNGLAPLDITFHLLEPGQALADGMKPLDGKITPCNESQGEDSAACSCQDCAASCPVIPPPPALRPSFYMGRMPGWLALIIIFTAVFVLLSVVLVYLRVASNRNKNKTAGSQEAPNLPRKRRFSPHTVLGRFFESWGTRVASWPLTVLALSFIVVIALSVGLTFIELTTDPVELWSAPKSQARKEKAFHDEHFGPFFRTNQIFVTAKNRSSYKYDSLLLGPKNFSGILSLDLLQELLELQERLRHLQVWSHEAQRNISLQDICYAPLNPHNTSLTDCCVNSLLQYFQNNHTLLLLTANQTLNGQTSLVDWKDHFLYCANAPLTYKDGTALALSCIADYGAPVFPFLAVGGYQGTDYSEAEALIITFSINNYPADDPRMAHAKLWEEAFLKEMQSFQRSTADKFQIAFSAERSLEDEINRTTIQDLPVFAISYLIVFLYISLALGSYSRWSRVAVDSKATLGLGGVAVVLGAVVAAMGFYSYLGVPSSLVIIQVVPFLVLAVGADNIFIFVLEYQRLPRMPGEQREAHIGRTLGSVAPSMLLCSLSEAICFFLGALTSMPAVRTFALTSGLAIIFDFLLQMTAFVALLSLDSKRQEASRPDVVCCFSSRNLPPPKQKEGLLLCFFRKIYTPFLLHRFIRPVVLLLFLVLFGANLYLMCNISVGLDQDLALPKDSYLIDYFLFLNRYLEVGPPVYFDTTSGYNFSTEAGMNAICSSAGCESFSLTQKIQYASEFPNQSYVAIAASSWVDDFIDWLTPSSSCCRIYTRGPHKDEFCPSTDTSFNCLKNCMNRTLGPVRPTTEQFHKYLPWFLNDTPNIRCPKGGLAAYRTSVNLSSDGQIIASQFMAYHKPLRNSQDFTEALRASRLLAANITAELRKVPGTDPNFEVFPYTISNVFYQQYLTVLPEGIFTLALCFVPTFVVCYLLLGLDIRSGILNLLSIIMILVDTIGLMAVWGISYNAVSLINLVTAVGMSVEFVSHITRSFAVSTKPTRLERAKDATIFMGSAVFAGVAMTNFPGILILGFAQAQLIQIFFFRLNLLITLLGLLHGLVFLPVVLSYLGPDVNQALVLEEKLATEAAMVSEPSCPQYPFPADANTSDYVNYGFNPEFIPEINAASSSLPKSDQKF

Mus musculus [4] = assay: Inhibition of cholesterol-absorption in mouse plasma at 10 mg/kg, po; type: functional; how it was run: as §1
Mus musculus [5] = assay: Inhibition of cholesterol-absorption in mouse plasma at 30 mg/kg, po; type: functional; how it was run: as §1
Mus musculus [6] = assay: Inhibition of [3H]cholesterol absorption in C57BL/6 mouse plasma at 10 mg/kg, po after 1.5 hrs; type: functional; details: C57BL/6, Plasma; how it was run: as §1
Mus musculus [7] = assay: Inhibition of [3H]cholesterol absorption in C57BL/6 mouse plasma at 30 mg/kg, po after 1.5 hrs; type: functional; details: C57BL/6, Plasma; how it was run: as §1
Mus musculus [8] = assay: Inhibition of [3H]cholesterol absorption in C57BL/6 mouse plasma at 100 mg/kg, po after 1.5 hrs; type: functional; details: C57BL/6, Plasma; how it was run: as §1
Mus musculus [9] = assay: Inhibition of [3H]cholesterol absorption in C57BL/6 mouse plasma at 100 mg/kg, po after 5 hrs; type: functional; details: C57BL/6, Plasma; how it was run: as §1

IC50 [1]: 2.5 µM | IC50 [3]: 40 µM
SMILES: CCc1nn(CC)c(C2CCN(C(=O)CN3CN(c4ccccc4)C4(CCN(C(=O)c5ccc(C(C)(C)C)cc5)CC4)C3=O)CC2)c1C
inhibition in vivo at 100 mg/kg (Mus musculus [2]): 62% | inhibition in vivo at 10 mg/kg (Mus musculus [4]): 35% | inhibition in vivo at 30 mg/kg (Mus musculus [5]): 48% | inhibition in vivo at 10 mg/kg (Mus musculus [6]): 35% | inhibition in vivo at 30 mg/kg (Mus musculus [7]): 48% | inhibition in vivo at 100 mg/kg (Mus musculus [8]): 62% | inhibition in vivo at 100 mg/kg (Mus musculus [9]): 67%
